Reference: ChEMBL document CHEMBL1134773, “Design and synthesis of potent and selective alpha(4)beta(7) integrin antagonists” (J Med Chem, 2001)
pIC50: −log10 of the molar value.

How the values were obtained:
Integrin alpha-4/beta-7 = biological target: T1, Integrin alpha-4/beta-7 (Homo sapiens, UniProt P13612+P26010); assay: Inhibition of alpha-4-beta-7/MAdCAM interactions; assay type: protein-complex assay
T1 sequence (P13612 whole entry): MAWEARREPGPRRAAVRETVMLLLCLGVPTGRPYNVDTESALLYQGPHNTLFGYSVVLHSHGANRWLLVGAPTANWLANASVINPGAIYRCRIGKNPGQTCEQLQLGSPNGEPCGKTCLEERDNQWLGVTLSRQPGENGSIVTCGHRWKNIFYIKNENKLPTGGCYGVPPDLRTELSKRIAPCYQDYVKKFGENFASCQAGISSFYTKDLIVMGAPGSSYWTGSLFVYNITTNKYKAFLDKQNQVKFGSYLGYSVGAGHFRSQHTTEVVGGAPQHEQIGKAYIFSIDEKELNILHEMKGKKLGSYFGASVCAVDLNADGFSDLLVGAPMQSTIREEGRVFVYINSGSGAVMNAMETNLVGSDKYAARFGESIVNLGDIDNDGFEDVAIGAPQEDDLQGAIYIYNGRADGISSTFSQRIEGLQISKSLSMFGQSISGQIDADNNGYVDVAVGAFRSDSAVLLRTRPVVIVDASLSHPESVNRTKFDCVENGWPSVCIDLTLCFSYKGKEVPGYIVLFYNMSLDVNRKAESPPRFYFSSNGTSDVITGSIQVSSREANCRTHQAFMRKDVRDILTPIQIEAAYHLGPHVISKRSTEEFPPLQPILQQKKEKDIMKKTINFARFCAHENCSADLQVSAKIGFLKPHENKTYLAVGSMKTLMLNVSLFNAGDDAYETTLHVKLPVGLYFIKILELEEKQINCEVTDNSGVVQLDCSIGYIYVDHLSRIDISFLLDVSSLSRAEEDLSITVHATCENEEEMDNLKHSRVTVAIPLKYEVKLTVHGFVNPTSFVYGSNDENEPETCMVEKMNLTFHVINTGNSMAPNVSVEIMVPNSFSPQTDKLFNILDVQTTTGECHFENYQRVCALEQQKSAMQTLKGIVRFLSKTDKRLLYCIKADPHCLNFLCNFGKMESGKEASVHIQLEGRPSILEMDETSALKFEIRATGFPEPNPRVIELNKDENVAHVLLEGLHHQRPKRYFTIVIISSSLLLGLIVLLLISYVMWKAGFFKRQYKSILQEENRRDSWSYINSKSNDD
T1 sequence (P26010 whole entry): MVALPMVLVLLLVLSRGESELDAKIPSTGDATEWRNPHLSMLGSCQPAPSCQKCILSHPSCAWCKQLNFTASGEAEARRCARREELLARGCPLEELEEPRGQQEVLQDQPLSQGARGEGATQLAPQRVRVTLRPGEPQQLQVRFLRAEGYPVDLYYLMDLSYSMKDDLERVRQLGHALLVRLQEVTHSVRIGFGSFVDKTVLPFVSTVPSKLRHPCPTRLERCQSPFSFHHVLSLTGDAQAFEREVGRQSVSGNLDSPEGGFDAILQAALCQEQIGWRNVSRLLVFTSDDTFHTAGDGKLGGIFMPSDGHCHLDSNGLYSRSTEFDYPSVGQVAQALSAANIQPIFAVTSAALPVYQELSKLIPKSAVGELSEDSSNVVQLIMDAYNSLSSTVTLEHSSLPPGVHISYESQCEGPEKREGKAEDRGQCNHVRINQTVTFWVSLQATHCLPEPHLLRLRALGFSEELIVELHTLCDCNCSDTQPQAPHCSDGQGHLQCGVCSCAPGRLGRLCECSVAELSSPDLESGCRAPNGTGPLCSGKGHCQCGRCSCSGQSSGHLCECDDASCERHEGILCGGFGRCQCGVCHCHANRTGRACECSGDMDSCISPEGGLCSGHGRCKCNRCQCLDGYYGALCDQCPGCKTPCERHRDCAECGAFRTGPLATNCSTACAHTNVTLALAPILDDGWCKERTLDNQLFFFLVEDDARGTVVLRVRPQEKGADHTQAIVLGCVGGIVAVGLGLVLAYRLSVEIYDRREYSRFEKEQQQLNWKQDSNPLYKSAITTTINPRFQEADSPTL
Method in brief: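 Plates carried anti-human IgG capture antibody, then 100 ng MAdCAM-Ig (30 min, room temperature), then were blocked 1 h at 37 °C. H33342-labelled 38-β7 cells (8×10^5/mL, Ca2+/Mg2+ 1.0 mM) were preincubated 10 min at 37 °C with peptide. They adhered 30 min at 37 °C, and unbound cells were spun off inversely at 50g. Values are mean ± SD of ≥3 experiments.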

[1] = biological target: Integrin alpha-4/beta-1 (Homo sapiens) (UniProt P05556+P13612); assay: Inhibition of alpha4-beta1 lymphoma cell binding to CHO-VCAM-1 cells.; assay type: cell-based
[2] = biological target: T2, Integrin alpha-4/beta-7 (Homo sapiens) (UniProt P13612+P26010); assay: Ability to inhibit adhesion of alpha4-beta7 integrin expressing 38-beta7 lymphoma cells to chinese hamster ovary (CHO) cells stably transfected with MAdCAM-1; assay type: cell-based
Method in brief: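 38-β7 lymphoma cells (α4β7+) labelled 30 min at 37 °C with 12 μg/mL H33342, then 8×10^5/mL in buffer with 1.0 mM Ca2+/Mg2+. Preincubated 10 min at 37 °C with peptide at 1 mg/mL final. Allowed to adhere 30 min at 37 °C to confluent MAdCAM-1-transfected CHO monolayers (seeded 24 h before). Nonadherent cells removed by inverse centrifugation. Result given as % of medium control, mean of two experiments.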

[3] = biological target: T2, Integrin alpha-4/beta-7 (Homo sapiens); assay: Inhibition of alpha4-beta7 lymphoma cell binding to CHO-VCAM-1 cells.; assay type: cell-based
PBL = assay: Effect on human PBL cell binding to Laminin.; assay type: cell-based
Method in brief: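 Human PBL labelled with H33342 (12 μg/mL, 30 min, 37 °C), resuspended at 8×10^5/mL with 1.0 mM Ca2+ and Mg2+. Peptides at 1 mg/mL final were preincubated with the cells for 10 min at 37 °C. Cells then adhered 30 min at 37 °C to plates coated 16 h at 4 °C with 2 μg/well laminin (pH 9.4 carbonate). Read-out is % of medium control, mean ± SD of ≥3 experiments.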

Row | pIC50 (Integrin alpha-4/beta-7) | Adhesion [1] | Adhesion [2] | Adhesion [3] | Structure (SMILES) | Adhesion (PBL)
1 | 3.53 |  |  |  | CC(C)C[C@@H]1NC(=O)[C@H](Cc2ccccc2)NC(=O)[C@H]2CCCN2C(=O)[C@H](C)NC(=O)[C@H]([C@@H](C)O)NC(=O)[C@H](CC(=O)O)NC1=O | 
2 | 3.33 |  |  |  | CC(C)C[C@H](NC(=O)c1cc2ccccc2cn1)C(=O)N[C@@H](CC(=O)O)C(=O)N[C@H](C(N)=O)[C@@H](C)O | 
3 |  | 72% | 3% | 38% | CC(C)C[C@@H]1NC(=O)[C@@H](Cc2ccccc2)NC(=O)[C@H]2CCCN2C(=O)[C@@H](CC(=O)O)NC(=O)[C@H]([C@@H](C)O)NC(=O)[C@@H](CC(=O)O)NC1=O | 95%
4 | 3.51 |  |  |  | CC(C)C[C@@H]1NC(=O)[C@H](Cc2ccc(O)cc2)NC(=O)[C@H]2CCCN2C(=O)[C@H](CC(=O)O)NC(=O)[C@H]([C@@H](C)O)NC(=O)[C@H](CC(=O)O)NC1=O | 
5 |  | 78% | 3% | 37% | CC(C)C[C@@H]1NC(=O)[C@@H](Cc2ccc(O)cc2)NC(=O)[C@H]2CCCN2C(=O)[C@@H](CC(=O)O)NC(=O)[C@H]([C@@H](C)O)NC(=O)[C@@H](CC(=O)O)NC1=O | 111%
6 | 3.50 |  |  |  | CSCC[C@@H]1NC(=O)[C@H]2CCCN2C(=O)[C@H](CC(=O)O)NC(=O)[C@H]([C@@H](C)O)NC(=O)[C@H](CC(=O)O)NC(=O)[C@H](CC(C)C)NC1=O | 
7 |  | 108% | 15% | 36% | CSCC[C@H]1NC(=O)[C@H]2CCCN2C(=O)[C@@H](CC(=O)O)NC(=O)[C@H]([C@@H](C)O)NC(=O)[C@@H](CC(=O)O)NC(=O)[C@H](CC(C)C)NC1=O | 102%
8 |  | 109% | 7% | 36% | CC(C)C[C@@H]1NC(=O)[C@@H](Cc2ccccc2)NC(=O)[C@H]2CCCN2C(=O)[C@@H](C)NC(=O)[C@H]([C@@H](C)O)NC(=O)[C@@H](CC(=O)O)NC1=O | 
9 | 3.52 |  |  |  | CC(C)C[C@@H]1NC(=O)[C@H](Cc2c[nH]cn2)NC(=O)[C@H]2CCCN2C(=O)[C@H](CC(=O)O)NC(=O)[C@H]([C@@H](C)O)NC(=O)[C@H](CC(=O)O)NC1=O | 
10 | 3.79 |  |  |  | CC(C)C[C@@H]1NC(=O)[C@H](Cc2ccccc2)NC(=O)[C@H]2CCCN2C(=O)[C@H](CC(=O)O)NC(=O)[C@H]([C@@H](C)O)NC(=O)[C@H](CC(=O)O)NC1=O | 
11 |  |  | 100% | 93% | NC(=O)C[C@@H]1NC(=O)CNC(=O)[C@@H](Cc2ccccc2)NC(=O)[C@@H](Cc2c[nH]cn2)NC(=O)[C@@H](CCC(=O)O)NC1=O | 
12 |  | 74% | 9% | 27% | CC(C)C[C@@H]1NC(=O)[C@@H](Cc2c[nH]cn2)NC(=O)[C@H]2CCCN2C(=O)[C@@H](CC(=O)O)NC(=O)[C@H]([C@@H](C)O)NC(=O)[C@@H](CC(=O)O)NC1=O | 114%
13 |  |  | 102% |  | C[C@H]1NC(=O)[C@H]2CCCN2C(=O)[C@@H](CC(=O)O)NC(=O)[C@H]([C@@H](C)O)NC(=O)[C@@H](CC(=O)O)NC(=O)[C@H](Cc2ccccc2)NC1=O | 
